Only some compounds are listed: those with a hit (about 4% of all), similar ones and a draw of the others.
ABHD5-PLIN5 inh – ABHD5-PLIN5 protein interaction inhibition; actives 0.78% (n = 360,000); Split G. princeps luciferase complementation, luminescence, 4 h; AID 602281; inhibition, % at 4 µM; Q00G26+Q8WTS1;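 active means inhibition above the mean inhibition across every tested compound plus 3 SD, cut at about 22% in these data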
Mdm2-MdmX inh – inhibitors of human Mdm2/MdmX interaction | actives 3% (n = 330,000) | inhibition, % at 8 µM | SaOS-2 split-luciferase Mdm2/MdmX complementation, luminescence | AID 485346 | O15151+Q00987;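 active means inhibition of at least 50% at 8 µM in the primary screen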
Target sequence (O15151 whole entry, looked up): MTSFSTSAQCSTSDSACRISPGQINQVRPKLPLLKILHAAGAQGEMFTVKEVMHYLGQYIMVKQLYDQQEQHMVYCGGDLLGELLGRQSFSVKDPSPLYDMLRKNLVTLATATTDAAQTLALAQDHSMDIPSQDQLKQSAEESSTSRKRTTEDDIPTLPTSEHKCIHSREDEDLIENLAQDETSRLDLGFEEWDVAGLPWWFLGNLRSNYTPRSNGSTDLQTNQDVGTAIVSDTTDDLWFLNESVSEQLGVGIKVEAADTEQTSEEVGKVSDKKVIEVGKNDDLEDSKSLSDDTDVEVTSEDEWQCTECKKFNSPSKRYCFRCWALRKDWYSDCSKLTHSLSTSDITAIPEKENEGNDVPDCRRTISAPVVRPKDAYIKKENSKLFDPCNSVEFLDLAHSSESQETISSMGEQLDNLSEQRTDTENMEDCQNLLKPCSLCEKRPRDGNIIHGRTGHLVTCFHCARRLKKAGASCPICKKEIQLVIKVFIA
Target sequence (Q00987 whole entry, looked up): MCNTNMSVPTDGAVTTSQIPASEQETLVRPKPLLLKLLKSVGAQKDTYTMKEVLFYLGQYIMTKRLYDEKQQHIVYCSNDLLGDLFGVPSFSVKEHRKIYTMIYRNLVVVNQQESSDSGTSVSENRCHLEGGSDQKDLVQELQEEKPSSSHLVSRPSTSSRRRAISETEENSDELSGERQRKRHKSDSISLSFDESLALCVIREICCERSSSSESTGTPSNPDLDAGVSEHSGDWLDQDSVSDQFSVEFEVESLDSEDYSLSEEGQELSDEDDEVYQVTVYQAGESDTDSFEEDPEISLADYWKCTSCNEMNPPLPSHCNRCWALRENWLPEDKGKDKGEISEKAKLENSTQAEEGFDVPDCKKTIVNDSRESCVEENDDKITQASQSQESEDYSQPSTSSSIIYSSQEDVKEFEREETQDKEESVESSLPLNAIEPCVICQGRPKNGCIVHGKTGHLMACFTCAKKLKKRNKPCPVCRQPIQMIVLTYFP
UPR CHOP act – apoptotic UPR (CHOP) activation. CHO-CHOP luciferase reporter, luminescence; percent of tunicamycin response over DMSO baseline. activation, % at 10 µM. actives 0.34% (n = 330,000). AID 449763;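 active means at 10 µM dose, activation of 40% or more, normalized to positive control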
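System: CHO-CHOP luciferase reporter cell line | Buffer or medium: F12 medium containing 10% fetal bovine serum | Doses: One dose, 10 µM in 0.5% DMSO | Times: 6 h compound exposure at 37 °C after overnight seeding | Signal: Luciferase luminescence | Read-out: % activation vs tunicamycin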
UPR XBP1 act – activators of adaptive arm of unfolded protein response (XBP1); CHO-XBP1 luciferase reporter, IRE1-XBP1 UPR activation, luminescence; percent of tunicamycin response, DMSO as zero; activation, % at 20 µM; actives 0.33% (n = 330,000);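 active means versus positive control, 20 µM dose yields 30% or more activation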
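Assay system: CHO-XBP1 luciferase reporter cells; Schedule: 6 h treatment, 37 °C; Detection: glow luminescence from Steady-Glo reagent; Benchmarks: high control tunicamycin 10 µg/mL final, low control DMSO vehicle only.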
Granule exo inh – lytic granule exocytosis inhibition. actives 0.66% (n = 360,000). TALL-104 LAMP-1 surface exposure, flow cytometry; cells stimulated with thapsigargin and PMA. inhibition, % at 10 µM;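 active means inhibition above about 55%, limit read from the data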
Mdm2-MdmX conf – human Mdm2/MdmX binding inhibition, confirmed; shares compounds with Mdm2-MdmX inh; luminescent assay; inhibition, % at 8 µM; actives 55% (n = 10,000); in the data active means inhibition above about 40%
Full FLuc ctr – counter-screen for Mdm2/MdmX inhibitors: full-length luciferase; shares compounds with Mdm2-MdmX inh; SaOS-2 full-length luciferase counterscreen, luminescence; inhibition, % at 8 µM; actives 77% (n = 6,200); AID 504607;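 active means mean inhibition at 8 µM reaching about 37%, which flags the compound as non-specific, limit read from the data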;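 further: p53-null SaOS-2 cells with luciferase driven by a doxycycline-inducible promoter; compound on cells about two nights before reading with doxycycline added after day one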
Of the large screens only hits and unclear results are named; the others gave an inactive call (follow-up assays come after a bar, where shown).

CC(=O)c1ccc(N2CCC(c3cc(-c4ccc(Cl)cc4Cl)n[nH]3)CC2)c([N+](=O)[O-])c1	Mdm2-MdmX inh 52 | Mdm2-MdmX conf inactive
Oc1ccc(CCNc2ncnc3ccc(Cl)cc23)cc1	Mdm2-MdmX inh 64.3 | Mdm2-MdmX conf 73.2 | Full FLuc ctr inactive
O=C(NN=C1CCCCCC1)c1ccncc1	none
Cc1ccc(N2CC(C(=O)N(C)CC(=O)Nc3ccc(Cl)c(C(F)(F)F)c3)CC2=O)cc1 (centres undefined)	Mdm2-MdmX inh 59.0 | Mdm2-MdmX conf 43.6 | Full FLuc ctr 65.7
CC(/C=N/NC(=O)c1cc(-c2ccccc2)nc2ccccc12)=C\c1ccco1	none
CCN(CC)CCn1c2ccccc2c2cnc(N)c(C#N)c21	Mdm2-MdmX inh 63 | Mdm2-MdmX conf inactive
CCCC(c1nnnn1Cc1ccccc1)N1CCC(C(N)=O)CC1 (centres undefined)	none
COc1ccc(NC(=O)N(Cc2cc3ccc(OC)cc3[nH]c2=O)CC2CCCO2)cc1 (centres undefined)	none
COc1cc(/C=C(/C#N)C(=O)NCCc2c[nH]c3ccccc23)ccc1OCc1ccccc1F	Mdm2-MdmX inh 63 | Mdm2-MdmX conf inactive
CCOC(=O)[C@@H]1[C@H]2COc3ccc(Br)cc3[C@H]2N2C(=O)N(c3ccc(Cl)cc3)C(=O)[C@]12C	none
Cc1cc(C)cc(C(=O)Nc2ccc(NC(=O)Cc3ccccc3)cc2)c1	Mdm2-MdmX inh 52 | Mdm2-MdmX conf inactive
CC(=O)c1ccc(NC(=O)c2cc(CC(C)C)nc3ccccc23)cc1	Mdm2-MdmX inh 57.7 | Mdm2-MdmX conf 65.8 | Full FLuc ctr inactive
c1ccc(N2CCN(c3ncnc4sc5c(c34)CCC5)CC2)cc1	Mdm2-MdmX inh 66.9 | Mdm2-MdmX conf 56.2 | Full FLuc ctr 38.6
CCOc1ccccc1NC(=O)CN(c1cc(C)cc(C)c1)S(=O)(=O)c1c(C)noc1C	none
C/C(=N\Nc1ccc2nncn2n1)c1ccccn1	Mdm2-MdmX inh 81 | Mdm2-MdmX conf 84 | Full FLuc ctr 48
CCN1CCN(C(c2ccc(C(F)(F)F)cc2)c2ccc3cccnc3c2O)CC1 (centres undefined)	Mdm2-MdmX inh 73.9 | Mdm2-MdmX conf 77.8 | Full FLuc ctr inactive
CCN1CCN(Cc2ccc(NC(=O)c3cc(NC(=O)c4cncc(-c5ccc(C#N)cc5)c4)cc(OC)c3)cc2C(F)(F)F)CC1	Mdm2-MdmX inh 99.8 | Mdm2-MdmX conf inactive
O=C(Cn1ncc(Cl)c(Cl)c1=O)NC1CCCCC1	Mdm2-MdmX inh 100.3 | Mdm2-MdmX conf 75.5 | Full FLuc ctr 56.4
Cc1cccc(NC(=O)COC(=O)c2cc(C)oc2C)c1	none
CC(C)(C)N1C(=O)Cc2c1nc(N)c1c(N)nc(N3CCCCC3CO)c(C#N)c21 (centres undefined)	Mdm2-MdmX inh 68 | Mdm2-MdmX conf inactive
CN1CCN(c2cc(N3CCN(C(=O)c4ccco4)CC3)c3c4c(onc24)-c2ccccc2C3=O)CC1	Mdm2-MdmX inh 100 | Mdm2-MdmX conf 74 | Full FLuc ctr inactive
COc1cccc(/C=C/C(=C2/C(=O)N(c3ccccc3)N=C2C)c2ccccc2)c1OC	none
Cc1cc(C)c2cc(CN(CCCN(C)C)C(=S)NCc3ccccc3)c(=O)[nH]c2c1	Mdm2-MdmX inh 53 | Mdm2-MdmX conf inactive
CCn1c(SCC(=O)NCc2ccco2)nnc1-c1ccncc1	none (no result: ABHD5-PLIN5 inh, Granule exo inh)
O=[N+]([O-])c1cc(Cl)cc(/C=N\Nc2ccccn2)c1O	Mdm2-MdmX inh 70 | Mdm2-MdmX conf 77 | Full FLuc ctr 55
COC(=O)c1ccc(NC(=O)c2ccc(NC(=O)c3ccco3)cc2)cc1	none
CC[C@H]1CN2CCc3cc(OC)c(OC)cc3C2C[C@@H]1C[C@H]1NCCc2cc(OC)c(OC)cc21 (some centres undefined)	Mdm2-MdmX inh 97 | Mdm2-MdmX conf 99 | Full FLuc ctr 51
Cc1nn(-c2ccccc2Cl)c(Cl)c1/C=N/Nc1nc2ccccc2s1	Mdm2-MdmX inh 87.4 | Mdm2-MdmX conf 95.8 | Full FLuc ctr 56.2
CCCC1=NN2C(=N)/C(=C\c3cc(C)n(-c4cccc(C)c4)c3C)C(=O)N=C2S1	none
O=C(O)CC1C(=O)NCCN1C/C=C/c1ccccc1 (centres undefined)	none
Cc1ccc(C)c(NC(NC(=O)c2cccnc2)C(Cl)(Cl)Cl)c1 (centres undefined)	none
COc1cc2ccccc2cc1C(=O)O	none
CCOc1ccc(/C=C2\SC(=O)N(CCNC(=O)C3COc4ccccc4O3)C2=O)cc1OC (centres undefined)	none
COc1cccc(-c2nnc3sc(-c4ccc(C)cc4)nn23)c1	Mdm2-MdmX inh 56 (no result: ABHD5-PLIN5 inh, Granule exo inh) | Mdm2-MdmX conf 60 | Full FLuc ctr 47
Cc1ccc(S(=O)(=O)NNC(=O)c2cc3cc4ccccc4nc3s2)cc1	none
CSc1nc2c(c(=O)[nH]c(=O)n2C)n1Cc1ccc(Cl)cc1	none
CCOC(=O)N/N=C/c1c(C)nn(-c2ccccc2Cl)c1Cl	none
O=C(Nc1ccc(-c2csc(Nc3ccc(Cl)cc3)n2)cc1)c1cc([N+](=O)[O-])cc(C(F)(F)F)c1	Mdm2-MdmX inh 71.2 | Mdm2-MdmX conf inactive
O=C(CCC(=O)c1cccs1)OCc1nnc(-c2ccccc2)o1	none
COc1ccc(/C=N/Nc2nc(Nc3ccccc3)nc(N3CCCC3)n2)cc1[N+](=O)[O-]	Mdm2-MdmX inh 97 | Mdm2-MdmX conf 92 | Full FLuc ctr 61
Cc1c2cnccc2c(C)c2c1oc1ccccc12	none (no result: Mdm2-MdmX inh, UPR CHOP act, UPR XBP1 act)
COC(=O)C1=C(C)N(Cc2ccccc2)C(=NCc2ccccc2)N[C@H]1c1cccc(F)c1	Mdm2-MdmX inh 74 | Mdm2-MdmX conf inactive | Full FLuc ctr 47
C[C@H](CO)N1C[C@H](C)[C@@H](CN(C)CC2CCCCC2)Oc2c(NS(=O)(=O)c3cccs3)cccc2C1=O	none
Cc1ccc(C2=N/C(=C\c3cccnc3)C(=O)O2)cc1	none
CCc1nc2ccc(C(=O)NCCOc3ccc(OC)cc3)cn2c1N(C)C(=O)C1CCCCC1	none (no result: Mdm2-MdmX inh, UPR CHOP act, UPR XBP1 act)
CC(=O)NC(=S)Nc1ccc(NC(=S)NC(=O)/C=C/c2ccco2)cc1	Mdm2-MdmX inh 73 | Mdm2-MdmX conf 65 | Full FLuc ctr inactive
CC1CCN(CC(=O)Nc2ccc(S(=O)(=O)N3CCC(C)CC3)cc2)CC1	none
COc1ccc(C(=O)NCCCNc2nc3cc(C)cc(C)c3cc2C#N)cc1	none (no result: Mdm2-MdmX inh, UPR CHOP act, UPR XBP1 act)
Nc1nc(Cl)cc(NCCc2ccc(O)cc2)n1	none
CCOC(=O)c1nnc(-c2ccccc2)nc1Oc1ccccc1Cl	none
CC(C)(C)C(=O)N1CCN(CCN2C(=O)c3cccc4cccc(c34)C2=O)CC1	none
C/C(=N\NC(=O)c1nnn(-c2nonc2N)c1CSc1ccccc1)c1ccc2c(c1)OCO2	Mdm2-MdmX inh 54.0 | Mdm2-MdmX conf inactive
CC(=O)N1CCN(c2nc(N)c(C#N)c(CC#N)c2C#N)CC1	none
